The record followed here is ChEMBL document CHEMBL5055628, “Anticancer properties of indole derivatives as IsoCombretastatin A-4 analogues” (Eur J Med Chem, 2021).

In one data set the test system is HCT-116. The experiment in a line: Cytotoxicity against human HCT-116 cells assessed as inhibition of cell growth measured after 72 hrs by CellTiter-Glo reagent based luminescence assay. The data set is classed as functional. The following applies: HCT-116, 72 h. In outline:
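Cells (HCT-116 in McCoy's 5A; U87-MG in DMEM 4.5 g/L glucose; all with 10% serum, 1% glutamine, 37 °C, 5% CO2) seeded at 3 × 10³/well, treated after 24 h with 10 final concentrations by serial dilution; vehicle controls. After 72 h, CellTiter-Glo luminescence; IC50 from four- or five-parameter logistic fit, triplicate, mean of three experiments.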
On the technique in general: ATP-based viability assays read luminescence as a measure of living cells.

A short description of data set [1]: Drug metabolism in human liver microsomes assessed as O-demethylated metabolite formation measured after 96 hrs by ESI-HRMS assay. The data set is classed as ADME, Microsome. In outline: (§1)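 Rat or human liver microsomes at 1 mg/mL final protein in 10 mM buffer, pH 7.4, prewarmed to 37 °C with an NADPH-generating system (0.6 mM NADP, 6.4 mM glucose-6-phosphate, 2 U/mL G6P dehydrogenase). Substrate 100 μM final; shaken at 37 °C. Triplicate aliquots taken at 0–96 h (up to 144 h), ethyl acetate quench with internal standard, then HPLC-MS/MS (positive ESI, m/z 150–450, CID).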
(In general: Liver microsomes are vesicles of endoplasmic reticulum, rich in cytochrome P450 enzymes.)

Data set [2] can be described thus: Metabolic stability in rat liver microsomes assessed as half life measured after 96 hrs by HPLC-MS/MS analysis. The data set is classed as ADME, Microsome. In outline: (§2)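 Compound (100 μM final) incubated at 37 °C with rat or human liver microsomes (1 mg/mL protein, pH 7.4) and NADPH-generating system; triplicate aliquots at 0–144 h quenched with isoCA-4 internal standard and ethyl acetate, quantified by HPLC-MS/MS against calibration curves.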

Data set [3] in a line: Inhibition of porcine brain tubulin polymerization incubated for 30 mins followed by cooling on ice for 10 mins and measured by UV spectrometer assay. The data set is classed as tissue-based, Sus scrofa. In outline: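 Porcine brain tubulin (Shelanski isolation) in 0.1 M MES, 1.5 mM GTP, 1 mM EGTA, 1 mM β-ME, 1 mM MgCl2, pH 6.7, diluted to 1.5 mg/mL; ligand or DMSO 30 min at 20 °C, 10 min on ice. Assembly by 450 nm turbidity on 4→37 °C shift, plateau minus baseline vs no-ligand control (100%); IC50 from mono-exponential fit of ligand:tubulin ratio, three independent experiments.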

Data set [4] is described as follows: Drug metabolism in human liver microsomes assessed as hydroxylated metabolite formation measured after 96 hrs by ESI-HRMS assay. The data set is classed as ADME, Microsome. In outline: (§3)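 Compound at 100 μM final incubated at 37 °C with rat or human liver microsomes (1 mg/mL protein, 10 mM buffer pH 7.4) plus NADPH-generating system (0.6 mM NADPNa4, 6.4 mM glucose-6-phosphate, 2 U/mL G6PDH). After 96 h, ethyl acetate extraction and HPLC-MS/MS (positive ESI, m/z 150–450, collision-induced dissociation) to identify metabolites.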

Data set [5] is described as follows: Metabolic stability in human liver microsomes assessed as half life measured after 96 hrs by HPLC-MS/MS analysis. The data set is classed as ADME, Microsome. In outline:
as §2

The nature of data set [6]: Drug metabolism in rat liver microsomes assessed as hydroxylated metabolite formation measured after 96 hrs by ESI-HRMS assay. The data set is classed as ADME, Microsome. In short, it runs like this: as §3
Data set [7] is described as follows: Drug metabolism in rat liver microsomes assessed as O-demethylated metabolite formation measured after 96 hrs by ESI-HRMS assay. The data set is classed as ADME, Microsome. In short, it runs like this: as §1
The next data set concerns HT-1080. Kind of data set: Cytotoxicity against human HT-1080 cells assessed as inhibition of cell growth measured after 72 hrs by CellTiter-Glo reagent based luminescence assay. The following applies: HT-1080, 72 h. The data set is classed as functional.
A further data set deals with MIA PaCa-2. Kind of data set: Cytotoxicity against human MIA PaCa-2 cells assessed as inhibition of cell growth measured after 72 hrs by CellTiter-Glo reagent based luminescence assay. The data set is classed as functional. The following applies: MIA PaCa-2, 72 h. In outline: (§4)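 Cells seeded at 3 × 10³/well and grown 24 h. A549, MDA-MB231, K562 and K562R (doxorubicin-resistant) were in RPMI 1640; MiaPaCa2 and HT29 in DMEM (4.5 g/L glucose); all media had 10% FCS and 1% glutamine, at 37 °C and 5% CO₂. Cells got 10 final concentrations by serial dilution, with vehicle controls, for 72 h. CellTiter-Glo luminescence was read after 15 min. Triplicate runs; IC50 from four- or five-parameter logistic fits.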

A further data set deals with K562. Kind of data set: Cytotoxicity against human K562 cells assessed as inhibition of cell growth measured after 72 hrs by CellTiter-Glo reagent based luminescence assay. The data set is classed as functional. The following applies: K562, 72 h. In outline:
as §4

Another data set deals with K-562R. The experiment in a line: Cytotoxicity against human K-562R cells assessed as inhibition of cell growth measured after 72 hrs by CellTiter-Glo reagent based luminescence assay. The data set is classed as functional. In outline: as §4
In a further data set the test system is MDA-MB-231. The experiment in a line: Cytotoxicity against human MDA-MB-231 cells assessed as inhibition of cell growth measured after 72 hrs by CellTiter-Glo reagent based luminescence assay. The following applies: MDA-MB-231, 72 h. The data set is classed as functional. In outline: as §4
The test system of another data set is A549. Kind of data set: Cytotoxicity against human A549 cells assessed as inhibition of cell growth measured after 72 hrs by CellTiter-Glo reagent based luminescence assay. The data set is classed as functional. The following applies: A549, 72 h. In short, it runs like this:
as §4

The next data set has as its system HT-29. Kind of data set: Cytotoxicity against human HT-29 cells assessed as inhibition of cell growth measured after 72 hrs by CellTiter-Glo reagent based luminescence assay. The following applies: HT-29, 72 h. The data set is classed as functional. In short, it runs like this:
as §4

SMILES strings stand for the structures. A value given as a limit tells only on which side of the number the result lay.

A word on the IC50: it is the concentration that inhibits the measured activity by half. As a reminder, the half-life is the time in which the quantity being followed falls by half.

In the case of `C=C(c1cc(OC)c(OC)c(OC)c1)c1ccc2c(c1)cc1ccccn12`, the IC50 in the data set with HCT-116 was found to be 213 nM.
Consider `COCc1cc2cc(N(C)c3cc(C)nc4ccccc34)ccc2n1C`, for which the IC50 with HCT-116 was found to be 10.2 nM.
With `COCOCc1cc2cc(N(C)c3cc(C)nc4ccccc34)ccc2n1C`, the IC50 in the data set on HCT-116 is 44.3 nM.
With `C=C(c1cc(OC)c(OC)c(OC)c1)c1ccc2c(c1)cc1n2CCOC1`, in the data set on HCT-116, the IC50 came out at 23.5 nM.
Consider `Cc1cc(N(C)c2ccc3c(c2)cc2n3CC=CC2)c2ccccc2n1`, for which the IC50 with HCT-116 was 5.2 nM.
Take `Cc1cc(N(C)c2ccc3c(c2)cc(CO)n3C)c2ccccc2n1`: the 50% inhibitory concentration (IC50) in the data set on HCT-116 worked out at 16.4 nM.
As for `C=C(c1cc(OC)c(OC)c(OC)c1)c1ccc2c(c1)cc(COC)n2C`, in the data set on HCT-116, the IC50 is 72.4 nM.
With `C=C(c1ccc2c(c1)cc(CO)n2C)c1cc(C)nc2ccccc12`, the IC50 in the data set on HCT-116 is 1.25 nM.
Consider `Cc1nc(N(C)c2ccc3c(c2)cc2ccccn23)c2ccccc2n1`, for which the IC50 with HCT-116 was determined as 6.87 nM.
The same measure, in the same setting: the same measure for `CN(c1ccc2c(c1)cc1n2CCOC1)c1cc(C#N)nc2ccccc12`: 2.8 nM.
As to `C=C(c1cc(OC)c(OC)c(OC)c1)c1ccc2c(c1)cc1n2CC=CC1`, the IC50 with HCT-116 is 970 nM.
As for `C=C(c1ccc2c(c1)cc1n2CCOC1)c1cc(C)nc2ccccc12`, the IC50 with HCT-116 is 109 nM.
As for `COc1cc(N(C)c2ccc3c(c2)cc2n3CC=CC2)cc(OC)c1OC`, in the data set with HCT-116, the IC50 was 959 nM.
As for `Cc1cc(N(C)c2ccc3c(c2)cc2ccccn23)c2ccccc2n1`, in the data set with HCT-116, the IC50 was 78.4 nM.
For the compound `CCn1c(CO)cc2cc(N(C)c3cc(OC)c(OC)c(OC)c3)ccc21`, the IC50 with HCT-116 is 987 nM.
In the case of `Cc1cc(N(C)c2ccc3c(c2)cc2n3CCOC2)c2ccccc2n1`, the IC50 in the data set on HCT-116 turned out to be 3.22 nM.
Take `C=C(c1cc(OC)c(OC)c(OC)c1)c1ccc2c(c1)cc(CO)n2CC`: the IC50 turned out to be 0.52 nM in the data set with HCT-116 and 2900 nM in data set [3]. Further, the Drug metabolism entry in data set [1], in [4], in data set [6] and in data set [7] was “Metabolite_Detected” throughout. Also, the values for the half-life in data set [2] and in [5] were 70 h and 89 h, respectively.
Turning to `COc1cc2nc(Cl)nc(N(C)c3ccc4c(c3)cc3n4CCOC3)c2cc1OC`, in the data set on HCT-116, the IC50 stood at 361 nM.
Still for that read-out and setting: the same measure for `CCn1c(CO)cc2cc(N(C)c3cc(C)nc4ccccc34)ccc21`: 21.6 nM; for `COc1cc(N(C)c2ccc3c(c2)cc2n3CCOC2)cc(OC)c1OC`: 29.2 nM.
Consider `C=C(c1cc(OC)c(OC)c(OC)c1)c1ccc2c(c1)cc(CO)n2C`, for which, in the data set with HCT-116, the IC50 was found to be 2.12 nM.
With `C=C(c1ccc(OC)c(O)c1)c1cc(OC)c(OC)c(OC)c1`, the IC50 with HCT-116 was determined as 0.64 nM; in the data set on HT-1080, 0.91 nM; with MIA PaCa-2, 3.01 nM; with K562 it was 4.26 nM; with K-562R it was 5.13 nM; with MDA-MB-231 it was 1.98 nM. The IC50 in the data set on A549 is 52.7 nM; in the data set with HT-29, over 100 nM. Further, the Drug metabolism entry in data set [1], in data set [4], in data set [6] and in data set [7] was “Metabolite_Detected” throughout. Moreover, the half-life was 18 h in data set [2] and 30 h in data set [5].
For `C=C(c1ccc2c(c1)cc1n2CC=CC1)c1cc(C)nc2ccccc12`, the IC50 in the data set with HCT-116 was 25.7 nM.
Same read-out and setting: the same measure for `C=C(c1ccc2c(c1)cc(CO)n2CC)c1cc(C)nc2ccccc12`: 1.47 nM.
As for `Cc1nc(N(C)c2ccc3c(c2)cc2n3CCOC2)c2ccccc2n1`, the IC50 with HCT-116 stood at 10.4 nM.
As for `COCc1cc2cc(N(C)c3cc(OC)c(OC)c(OC)c3)ccc2n1C`, the IC50 in the data set on HCT-116 was 47.5 nM.
